Laboratory results taken from ChEMBL document CHEMBL4145681, “Discovery of Novel Aminotetralines and Aminochromanes as Selective and Competitive Glycine Transporter 1 (GlyT1) Inhibitors” (J Med Chem, 2018).
The source made the active and inactive calls. The rule behind the calls is not given here.

Legend:
[1] = target: T1, Sodium- and chloride-dependent glycine transporter 1 (Homo sapiens, UniProt P48067); assay: Displacement of [3H]N-Methyl-SSR504734 from human GlyT1c expressed in cell membranes incubated for 1 hr by liquid scintillation spectrometry
T1 sequence (P48067 whole entry): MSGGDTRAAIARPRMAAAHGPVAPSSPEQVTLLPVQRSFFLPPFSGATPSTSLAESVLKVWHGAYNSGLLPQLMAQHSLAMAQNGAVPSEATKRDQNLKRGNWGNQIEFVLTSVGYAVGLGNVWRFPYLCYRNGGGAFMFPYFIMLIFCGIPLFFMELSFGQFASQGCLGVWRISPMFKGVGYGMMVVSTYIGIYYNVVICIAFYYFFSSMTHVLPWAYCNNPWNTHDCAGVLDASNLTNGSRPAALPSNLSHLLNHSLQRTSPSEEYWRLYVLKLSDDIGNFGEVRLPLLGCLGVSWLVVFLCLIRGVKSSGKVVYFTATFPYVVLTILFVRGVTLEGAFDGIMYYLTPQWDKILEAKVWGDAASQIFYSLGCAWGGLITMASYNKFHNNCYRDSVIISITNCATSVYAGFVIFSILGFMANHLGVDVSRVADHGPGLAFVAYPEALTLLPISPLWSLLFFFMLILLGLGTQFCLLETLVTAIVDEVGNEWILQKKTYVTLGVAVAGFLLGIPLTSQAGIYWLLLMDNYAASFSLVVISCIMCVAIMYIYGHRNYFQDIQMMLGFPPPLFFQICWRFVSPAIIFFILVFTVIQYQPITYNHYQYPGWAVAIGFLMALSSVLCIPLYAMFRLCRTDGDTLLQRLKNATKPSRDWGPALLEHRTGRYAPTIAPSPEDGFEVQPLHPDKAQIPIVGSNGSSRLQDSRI

[2] = target: T2, Sodium- and chloride-dependent glycine transporter 1 (Homo sapiens) (UniProt P48067); assay: Inhibition of GlyT1c (unknown origin) expressed in Xenopus laevis oocytes clamped at -60 mV assessed as reduction in 10 uM glycine-induced membrane currents at 300 nM pre-treated with glycine for 1 min followed by compound dosing for 3 mins by two-electrode voltage clamp assay; format: cell-based
T2 sequence (whole entry): T1 sequence (P48067 whole entry)
In short: (§1)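 Oocytes expressing GlyT1c were stimulated with 10 µM or 3000 µM glycine to evoke transporter current. Compound at 300 nM was added to the glycine solution, and % inhibition of the current was calculated. Mode of inhibition was judged by comparing inhibition at the two glycine levels. Data are mean ± SD, N>4 oocytes.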

[3] = target: T2, Sodium- and chloride-dependent glycine transporter 1 (Homo sapiens); assay: Inhibition of GlyT1c (unknown origin) expressed in Xenopus laevis oocytes clamped at -60 mV assessed as reduction in 3000 uM glycine-induced membrane currents at 300 nM pre-treated with glycine for 1 min followed by compound dosing for 3 mins by two-electrode voltage clamp assay; format: cell-based; in short: as §1
[4] = target: T2, Sodium- and chloride-dependent glycine transporter 1 (Homo sapiens); assay: Non-competitive inhibition of GlyT1c (unknown origin) expressed in Xenopus laevis oocytes clamped at -60 mV assessed as reduction in glycine-induced membrane currents at 300 nM pre-treated with glycine for 1 min followed by compound dosing for 3 mins by two-electrode voltage clamp assay; format: cell-based; in short: as §1
[5] = Clearance in rat liver microsomes at 0.5 uM incubated up to 30 mins in presence of NADPH by LC-MS/MS method; format: ADME, microsome; conditions: read-out: CLH
[6] = Clearance in human liver microsomes at 0.5 uM incubated up to 30 mins in presence of NADPH by LC-MS/MS method; format: ADME, microsome; conditions: read-out: CLH
[7] = fCmax in Sprague-Dawley rat brain at 2 mg/kg, ip measured after 8 to 24 hrs by LC-MS/MS method; format: ADME, organism-based; conditions: in vivo
Mus musculus [8] = assay: In-vivo binding affinity to GlyT1 in mouse assessed as target occupancy in forebrains dosed intraperitoneally using [3H]N-methyl-SSR504734 as radioligand after 1 hr by liquid scintillation counting method; format: functional; conditions: ip
In short: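 Mice dosed i.p. at several doses; forebrain homogenates then tested ex vivo for binding of a GlyT1 radioligand to give target occupancy, with ED50 for 50% occupancy estimated across the dose range.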

[9] = Efflux ratio in MDCK2-MDR1 cells at 1 uM incubated fro 1 hr by LC-MS/MS method; format: ADME, cell-based, Canis lupus familiaris; conditions: dog, MDCK-MDR1
[10] = target: Voltage-gated inwardly rectifying potassium channel KCNH2 (Homo sapiens, UniProt Q12809); assay: Inhibition of human ERG
[11] = Drug level in Sprague-Dawley rat brain at 0.2 mg/kg, ip measured after 8 to 24 hrs by LC-MS/MS method; format: ADME, organism-based; conditions: in vivo, read-out: Drug uptake
[12] = Oral bioavailability in Sprague-Dawley rat at measured after 8 to 24 hrs by LC-MS/MS method; format: ADME, organism-based; conditions: in vivo
[13] = Oral bioavailability in dog; format: ADME, organism-based, Canis lupus familiaris; conditions: in vivo
[14] = Solubility in water; format: physicochemical
[15] = Permeability in MDCK2-MDR1 cells at 1 uM incubated fro 1 hr by LC-MS/MS method; format: ADME, cell-based, Canis lupus familiaris; conditions: dog, MDCK-MDR1; read-out: permeability
Mus musculus [16] = assay: Reversal of L687,414-induced hyperlocomotion in mouse at 0.3 to 3 mg/kg, ip dosed 120 mins before test followed by L687,414 dosing for 15 mins before test and measured after 60 mins by Wilcoxon-Mann-Whitney test; format: functional
In short: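 Non-habituated mice received test agent (0.3, 1.0, 3.0 mg/kg) or vehicle i.p. 120 min before test, then 50 mg/kg L-687,414 or vehicle i.p. 15 min before test; locomotor activity recorded for 60 min; n=8 mice per group, mean ± SEM; Mann-Whitney and Dunn's multiple comparisons tests.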

Voltage-gated inwardly rectifying potassium channel KCNH2, sequence (Q12809 whole entry): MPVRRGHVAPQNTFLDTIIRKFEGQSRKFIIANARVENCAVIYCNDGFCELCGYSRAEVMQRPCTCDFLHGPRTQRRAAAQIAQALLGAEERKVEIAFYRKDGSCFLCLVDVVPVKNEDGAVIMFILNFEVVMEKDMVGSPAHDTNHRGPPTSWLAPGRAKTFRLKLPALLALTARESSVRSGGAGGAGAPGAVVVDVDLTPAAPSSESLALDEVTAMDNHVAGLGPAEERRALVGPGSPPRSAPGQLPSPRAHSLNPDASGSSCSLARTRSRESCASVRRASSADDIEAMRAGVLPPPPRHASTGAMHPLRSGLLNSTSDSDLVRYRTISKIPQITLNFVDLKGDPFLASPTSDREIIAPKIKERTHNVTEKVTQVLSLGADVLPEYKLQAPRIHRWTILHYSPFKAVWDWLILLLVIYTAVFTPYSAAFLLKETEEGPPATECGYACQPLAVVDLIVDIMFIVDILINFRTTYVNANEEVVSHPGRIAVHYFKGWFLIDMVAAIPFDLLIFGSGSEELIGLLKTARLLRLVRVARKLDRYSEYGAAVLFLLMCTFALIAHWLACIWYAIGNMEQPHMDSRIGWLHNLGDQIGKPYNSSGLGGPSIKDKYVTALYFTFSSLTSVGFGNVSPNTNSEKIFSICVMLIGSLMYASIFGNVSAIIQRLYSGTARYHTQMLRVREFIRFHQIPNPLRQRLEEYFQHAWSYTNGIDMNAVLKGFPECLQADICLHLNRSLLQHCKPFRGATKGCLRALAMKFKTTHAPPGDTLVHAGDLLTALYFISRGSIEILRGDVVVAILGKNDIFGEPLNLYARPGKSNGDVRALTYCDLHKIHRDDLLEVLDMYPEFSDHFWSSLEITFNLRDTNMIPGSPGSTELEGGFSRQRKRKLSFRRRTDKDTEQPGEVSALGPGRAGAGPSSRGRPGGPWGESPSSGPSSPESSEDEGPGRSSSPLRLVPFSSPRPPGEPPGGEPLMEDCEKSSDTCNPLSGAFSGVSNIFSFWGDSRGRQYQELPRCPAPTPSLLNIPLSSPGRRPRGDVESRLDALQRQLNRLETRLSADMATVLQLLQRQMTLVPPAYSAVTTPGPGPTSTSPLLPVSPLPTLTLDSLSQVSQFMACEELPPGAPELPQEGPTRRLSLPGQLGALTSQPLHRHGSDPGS

Ki [1] [nM] | inhibition [2] [%] | inhibition [3] [%] | inhibition [4] | microsomal CLint at 0.5 µM [5] [µL/min/mg] | microsomal CLint at 0.5 µM [6] [µL/min/mg] | fCmax [7] [nM] | efflux ratio at 1 h, 1 µM [9] | concentration [11] [nM] | bioavailability [12] [%] | bioavailability [13] [%] | solubility [14] [µg/mL] | Papp at 1 h, 1 µM [15] [×10⁻⁶ cm/s] | Structure (SMILES) | ED50 (Mus musculus [8]) [mg/kg] | IC50 [10] [nM] | ED50 (Mus musculus [16]) [mg/kg] | inhibition (Mus musculus [16])
47 | 67 | 95 | Active |  |  |  |  |  |  |  |  |  | C[C@H](Oc1ccc(S(C)(=O)=O)cc1C(=O)N1CCN(c2ncc(C(F)(F)F)cc2F)CC1)C(F)(F)F [BITOPERTIN] |  |  |  | 
0.9 |  |  |  | 85 | < 23 | 18.7 | 1.7 | 0.9 |  |  |  |  | O=S(=O)(CC1CC1)NC1CN(c2ccc3c(c2)[C@@H](Cc2ccccc2)[C@@H](N2CCC2)CC3)C1 | 0.2 | 4400 |  | 
0.8 | 97 | 39 |  | 55 | 10 | 2 | 12 |  | 17 | 75 | > 1000 | 22 | Cn1cnc(S(=O)(=O)NCCOc2ccc3c(c2)[C@@H](Cc2ccccc2)[C@@H](N2CCC2)CC3)c1 | 1.4 | 15000 | 0.8 | Dose-dependent effect
